# ChEMBL document CHEMBL4400568, “The design of 1,4-naphthoquinone derivatives and mechanisms underlying apoptosis induction through ROS-dependent MAPK/Akt/STAT3 pathways in human lung cancer cells” (Bioorg Med Chem, 2019)
# Activity calls are given as the source filed them. No cut-off for these calls is given here.
# Assays:
# [1] = tested on: NCI-H23; assay: Cytotoxicity against human NCI-H23 cells assessed as reduction in cell viability after 24 hrs by MTT assay; type: functional, cell-based
# Outline: (§1)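 Log-phase cells seeded at 1 × 10⁴ per well. Lung cancer lines (A549, NCI-H23, NCI-H460) and normal lines (IMR-90, QSG-7701, HEK-293A) each exposed to 1, 3, 10, 30 and 100 μM for 24 h. MTT (5 mg/mL stock) added for 2 h at 37°C, formazan dissolved in DMSO, absorbance read at 490 nm. Three independent experiments, mean ± SD.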
# [2] = tested on: NCI-H460; assay: Cytotoxicity against human NCI-H460 cells assessed as reduction in cell viability after 24 hrs by MTT assay; type: functional, cell-based; outline: as §1
# [3] = tested on: A549; assay: Cytotoxicity against human A549 cells assessed as reduction in cell viability after 24 hrs by MTT assay; type: functional, cell-based; details: A549, 24 h; outline: as §1
# [4] = Cytotoxicity against HEK293A cells assessed as reduction in cell viability after 24 hrs by MTT assay; type: cell-based; details: human, hek293-a; outline: as §1
# [5] = tested on: A549; assay: Induction of apoptosis in human A549 cells assessed as cell shrinkage at 3 uM by Annexin V-FITC/propidium iodide staining-based flow cytometric analysis; type: functional; details: TDE = time-dependent effect
# [6] = tested on: A549; assay: Induction of apoptosis in human A549 cells assessed as increase in Bad levels at 3 uM after 24 hrs by Western blot analysis; type: functional, cell-based
# Outline: (§2)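 A549 cells exposed to 3 μM for 3, 6, 12 or 24 h; where NAC is used, 10 mM NAC is added 30 min before 24 h treatment. Lysate protein (30 μg) is run on 12% SDS-PAGE, blotted to nitrocellulose, blocked in 5% milk, primary antibody overnight at 4°C, then HRP anti-IgG. β-actin loading control; densitometry; three independent experiments, mean ± SD.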
# [7] = tested on: A549; assay: Induction of apoptosis in human A549 cells assessed as early apoptotic cells at 3 uM after 12 hrs by Annexin V-FITC/propidium iodide staining-based flow cytometric analysis (reference value: 2.73%); type: functional
# [8] = tested on: A549; assay: Cell cycle arrest in human A549 cells assessed as accumulation of cells at G1 phase at 3 uM after 3 hrs by propidium iodide staining-based flow cytometric analysis (reference value: 57.65%); type: functional
# [9] = tested on: A549; assay: Cell cycle arrest in human A549 cells assessed as accumulation of cells at S phase at 3 uM after 3 hrs by propidium iodide staining-based flow cytometric analysis (reference value: 13.85%); type: functional
# [10] = tested on: A549; assay: Cell cycle arrest in human A549 cells assessed as accumulation of cells at G2 phase at 3 uM after 3 hrs by propidium iodide staining-based flow cytometric analysis (reference value: 24.02%); type: functional
# [11] = tested on: A549; assay: Cell cycle arrest in human A549 cells assessed as accumulation of cells at S phase at 3 uM after 12 hrs by propidium iodide staining-based flow cytometric analysis (reference value: 13.85%); type: functional
# [12] = tested on: A549; assay: Cell cycle arrest in human A549 cells assessed as accumulation of cells at G1 phase at 3 uM after 24 hrs by propidium iodide staining-based flow cytometric analysis (reference value: 57.65%); type: functional
# [13] = tested on: A549; assay: Cell cycle arrest in human A549 cells assessed as accumulation of cells at S phase at 3 uM after 24 hrs by propidium iodide staining-based flow cytometric analysis (reference value: 13.85%); type: functional
# [14] = tested on: A549; assay: Cell cycle arrest in human A549 cells assessed as decrease in CDK4/6 levels at 3 uM by Western blot analysis; type: functional, cell-based; details: TDE = time-dependent effect; outline: as §2
# [15] = tested on: A549; assay: Cell cycle arrest in human A549 cells assessed as decrease in cyclinD1/E levels at 3 uM by Western blot analysis; type: functional, cell-based; details: TDE = time-dependent effect; outline: as §2
# [16] = biological target: RAC-alpha serine/threonine-protein kinase (Homo sapiens) (UniProt P31749); assay: Inhibition of AKT phosphorylation in human A549 cells at 3 uM by Western blot analysis; type: cell-based; details: TDE = time-dependent effect
# Chain of RAC-alpha serine/threonine-protein kinase (Homo sapiens) (P31749 whole entry): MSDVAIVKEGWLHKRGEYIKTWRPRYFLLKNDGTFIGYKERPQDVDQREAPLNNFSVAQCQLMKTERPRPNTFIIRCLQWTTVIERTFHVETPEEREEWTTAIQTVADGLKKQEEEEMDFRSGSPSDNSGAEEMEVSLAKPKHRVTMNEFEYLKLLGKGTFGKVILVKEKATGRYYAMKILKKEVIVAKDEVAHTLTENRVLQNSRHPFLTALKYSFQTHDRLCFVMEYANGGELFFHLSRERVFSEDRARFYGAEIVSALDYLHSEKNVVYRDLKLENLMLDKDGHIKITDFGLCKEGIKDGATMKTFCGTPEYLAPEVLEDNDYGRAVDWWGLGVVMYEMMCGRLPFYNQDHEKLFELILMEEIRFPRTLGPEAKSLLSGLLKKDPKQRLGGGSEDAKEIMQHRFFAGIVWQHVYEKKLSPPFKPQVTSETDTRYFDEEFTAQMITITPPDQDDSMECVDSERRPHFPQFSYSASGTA
# Outline: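 A549 cells exposed to 3 μM for 3, 6, 12 or 24 h. Lysate protein (30 μg) run on 12% SDS-PAGE and blotted to nitrocellulose. Membranes blocked in 5% skim milk, primary antibodies at 4°C overnight, then HRP anti-IgG secondary for 1 h at room temperature. β-actin was the internal control. Bands quantified by densitometry; three independent experiments, mean ± SD.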
# [17] = biological target: T1, MAP kinase p38 (Homo sapiens) (UniProt O15264+Q15759+Q16539+P53778); assay: Activation of p38 phosphorylation in human A549 cells at 3 uM after 3 to 24 hrs by Western blot analysis; type: cell-based; outline: as §2
# [18] = biological target: T2, c-Jun N-terminal kinase, JNK (Homo sapiens) (UniProt P45983+P53779+P45984); assay: Modulation of JNK in human A549 cells assessed as decrease in STAT3 phosphorylation measured after 24 hrs in presence of JNK inhibitor SP600125 by Western blot analysis; type: cell-based
# Outline: (§3)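 A549 cells pre-incubated for 30 min with 12.1 μM kinase inhibitor: SB203580 (p38), SP600125 (JNK), FR180204 (ERK) or LY10249 (Akt). Compound treatment followed for 24 h. Lysates (30 μg protein) analysed by 12% SDS-PAGE and nitrocellulose immunoblot with HRP detection. Three independent experiments, mean ± SD.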
# [19] = biological target: RAC-alpha serine/threonine-protein kinase (Homo sapiens) (UniProt P31749); assay: Modulation of AKT in human A549 cells assessed as increase in p27 levels measured after 24 hrs in presence of Akt inhibitor-LY10249 by Western blot analysis; type: cell-based; outline: as §3
# [20] = tested on: A549; assay: Induction of ROS generation in human A549 cells assessed as intracellular ROS level at 3 uM after 6 hrs by DCFH-DA staining-based flow cytometric analysis (reference value: 51.8%); type: functional
# Outline: (§4)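 A549 cells loaded with DCFH-DA (10 μM per legend) for 30 min, then exposed to 3 μM at 37°C for 3, 6, 12 or 24 h. After two PBS washes, intracellular fluorescence is quantified by flow cytometry. Three independent experiments, mean ± SD.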
# [21] = tested on: A549; assay: Induction of ROS generation in human A549 cells assessed as intracellular ROS level at 3 uM after 24 hrs by DCFH-DA staining-based flow cytometric analysis (reference value: 51.8%); type: functional; outline: as §4
# [22] = tested on: A549; assay: Induction of ROS generation in human A549 cells at 3 uM by DCFH-DA staining-based flow cytometric analysis; type: functional, cell-based; details: TDE = time-dependent effect; outline: as §4
# [23] = tested on: A549; assay: Inhibition of ERK phosphorylation in human A549 cells at 3 uM after 24 hrs in presence of NAC by Western blot analysis; type: cell-based
# Outline: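 A549 cells pretreated with 10 mM NAC for 30 min, then exposed to compound for 24 h. Lysate protein (30 μg) resolved on 12% SDS-PAGE and transferred to nitrocellulose. Probed with primary antibodies overnight at 4°C, then HRP secondary. Band densities from three independent experiments, mean ± SD.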
# [24] = biological target: T1, MAP kinase p38 (Homo sapiens); assay: Activation of p38 phosphorylation in human A549 cells at 3 uM after 24 hrs in presence of NAC by Western blot analysis; type: cell-based; outline: as §2
# [25] = biological target: T2, c-Jun N-terminal kinase, JNK (Homo sapiens); assay: Activation of JNK phosphorylation in human A549 cells at 3 uM after 24 hrs in presence of NAC by Western blot analysis; type: cell-based; outline: as §2
# [26] = tested on: A549; assay: Induction of apoptosis in human A549 cells assessed as increase in cleaved caspase-3 at 3 uM measured after 24 hrs in presence of NAC by Western blot analysis; type: functional, cell-based; outline: as §2
inhibition [16],Activity [17],Activity [18],Activity [19],Structure (SMILES),Activity [1],Activity [2],IC50 [3] [µM],Activity [4],Activity [5],Activity [6],Activity [7] [%],Activity [8] [%],Activity [9] [%],Activity [10] [%],Activity [11] [%],Activity [12] [%],Activity [13] [%],Activity [14],Activity [15],Activity [20] [%],also measured
Tde,Active,inactive,Active,CCCS(=O)(=O)C12OC1C(=O)c1c(OC)ccc(OC)c1C2=O (configuration not stated),Active,Active,2.59,Non-Toxic,Tde,Active,35.37,60.85,11.61,23.47,9.06,72.02,7.41,Tde,Tde,60.04,Activity [21]: 76.35%; Activity [22]: Tde; inhibition [23]: inactive; Activity [24]: inactive; Activity [25]: inactive; Activity [26]: inactive
Tde,Active,inactive,Active,CCCCCCCCCS(=O)(=O)C12OC1C(=O)c1c(OC)ccc(OC)c1C2=O (configuration not stated),Active,Active,7.54,Non-Toxic,Tde,Active,16.92,61.21,9.45,26.58,7.18,71.38,6.03,Tde,Tde,59.58,Activity [21]: 70.81%; Activity [22]: Tde; inhibition [23]: inactive; Activity [24]: inactive; Activity [25]: inactive; Activity [26]: inactive
